Legend:
[1] = Cell cycle arrest in mouse DA1-3b cells assessed as accumulation at G1 phase at 10^-4 M after 24 hrs using propidium iodide staining by cytofluorometry (reference value: 52.2 %); assay type: functional, cell-based
Method in brief: (§1)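 DA1-3b murine leukemia cells were exposed to the compound for 24 h. They were then stained in a solution containing propidium iodide (50 µg/mL) and RNase A (0.5 mg/mL) and analysed on a FACScan cytofluorometer. The percentage of cells in each cell-cycle phase was reported, with several compound concentrations tested.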

[2] = Cell cycle arrest in mouse DA1-3b cells assessed as accumulation at sub-G1 phase at 10^-4 M after 24 hrs using propidium iodide staining by cytofluorometry (reference value: 0.7 %); assay type: functional, cell-based; method in brief: as §1
[3] = Cell cycle arrest in mouse DA1-3b cells assessed as accumulation at S phase at 10^-4 M after 24 hrs using propidium iodide staining by cytofluorometry (reference value: 28.0 %); assay type: functional, cell-based; method in brief: as §1
[4] = system: SK-MEL-2; assay: Cytotoxicity against human SK-MEL-2 cells after 48 hrs by sulforhodamine B assay; assay type: functional; settings: SK-MEL-2, 48 h
[5] = system: DU-145; assay: Cytotoxicity against human DU145 cells after 48 hrs by sulforhodamine B assay; assay type: functional; settings: DU-145, 48 h
[6] = Cell cycle arrest in mouse DA1-3b cells assessed as accumulation at G2/M phase at 10^-5 M after 24 hrs using propidium iodide staining by cytofluorometry (reference value: 18.0 %); assay type: functional, cell-based; method in brief: as §1
[7] = Cell cycle arrest in mouse DA1-3b cells assessed as accumulation at G1 phase at 10^-5 M after 24 hrs using propidium iodide staining by cytofluorometry (reference value: 52.2 %); assay type: functional, cell-based; method in brief: as §1
[8] = Cell cycle arrest in mouse DA1-3b cells assessed as accumulation at S phase at 10^-5 M after 24 hrs using propidium iodide staining by cytofluorometry (reference value: 28.0 %); assay type: functional, cell-based; method in brief: as §1
[9] = system: Hs-578T; assay: Cytotoxicity against human HS578T cells after 48 hrs by sulforhodamine B assay; assay type: functional
[10] = Cell cycle arrest in mouse DA1-3b cells assessed as accumulation at G2/M phase at 10^-6 M after 24 hrs using propidium iodide staining by cytofluorometry (reference value: 18.0 %); assay type: functional, cell-based; method in brief: as §1
[11] = system: NCI-H522; assay: Cytotoxicity against human NCI-H522 cells after 48 hrs by sulforhodamine B assay; assay type: functional; settings: NCI-H522, 48 h
[12] = system: COLO 205; assay: Cytotoxicity against human COLO205 cells after 48 hrs by sulforhodamine B assay; assay type: functional; settings: COLO 205, 48 h
[13] = system: SF-295; assay: Cytotoxicity against human SF295 cells after 48 hrs by sulforhodamine B assay; assay type: functional; settings: SF-295, 48 h
[14] = Cell cycle arrest in mouse DA1-3b cells assessed as accumulation at G2/M phase at 10^-4 M after 24 hrs using propidium iodide staining by cytofluorometry (reference value: 18.0 %); assay type: functional, cell-based; method in brief: as §1
[15] = system: UACC-62; assay: Cytotoxicity against human UACC62 cells after 48 hrs by sulforhodamine B assay; assay type: functional; settings: UACC-62, 48 h
[16] = system: NCI-H460; assay: Cytotoxicity against human NCI-H460 cells after 48 hrs by sulforhodamine B assay; assay type: functional; settings: NCI-H460, 48 h
[17] = Cell cycle arrest in mouse DA1-3b cells assessed as accumulation at S phase at 10^-6 M after 24 hrs using propidium iodide staining by cytofluorometry (reference value: 28.0 %); assay type: functional, cell-based; method in brief: as §1
[18] = system: MDA-MB-468; assay: Cytotoxicity against human MDA-MB-468 cells after 48 hrs by sulforhodamine B assay; assay type: functional; settings: MDA-MB-468, 48 h
[19] = Cell cycle arrest in mouse DA1-3b cells assessed as accumulation at sub-G1 phase at 10^-5 M after 24 hrs using propidium iodide staining by cytofluorometry (reference value: 0.7 %); assay type: functional, cell-based; method in brief: as §1
[20] = system: SK-OV-3; assay: Cytotoxicity against human SKOV3 cells after 48 hrs by sulforhodamine B assay; assay type: functional; settings: SK-OV-3, 48 h
[21] = system: RXF 393; assay: Cytotoxicity against human RXF393 cells after 48 hrs by sulforhodamine B assay; assay type: functional; settings: RXF 393, 48 h
[22] = system: A549; assay: Cytotoxicity against human A549 cells after 48 hrs by sulforhodamine B assay; assay type: functional; settings: A549, 48 h
[23] = system: HT-29; assay: Cytotoxicity against human HT29 cells after 48 hrs by sulforhodamine B assay; assay type: functional; settings: HT-29, 48 h
[24] = Cell cycle arrest in mouse DA1-3b cells assessed as accumulation at G1 phase at 10^-6 M after 24 hrs using propidium iodide staining by cytofluorometry (reference value: 52.2 %); assay type: functional, cell-based; method in brief: as §1
[25] = system: MDA-MB-435; assay: Cytotoxicity against human MDA-MB-435 cells after 48 hrs by sulforhodamine B assay; assay type: functional; settings: MDA-MB-435, 48 h
[26] = Cell cycle arrest in mouse DA1-3b cells assessed as accumulation at sub-G1 phase at 10^-6 M after 24 hrs using propidium iodide staining by cytofluorometry (reference value: 0.7 %); assay type: functional, cell-based; method in brief: as §1
[27] = system: HCC 2998; assay: Cytotoxicity against human HCC2998 cells after 48 hrs by sulforhodamine B assay; assay type: functional; settings: HCC 2998, 48 h
[28] = system: EKVX; assay: Cytotoxicity against human EKVX cells after 48 hrs by sulforhodamine B assay; assay type: functional
[29] = system: NCI/ADR-RES; assay: Cytotoxicity against human NCI/ADR-RES cells after 48 hrs by sulforhodamine B assay; assay type: functional
[30] = system: HL-60; assay: Cytotoxicity against human HL60 cells after 48 hrs by sulforhodamine B assay; assay type: functional; settings: HL-60, 48 h
[31] = system: A498; assay: Cytotoxicity against human A498 cells after 48 hrs by sulforhodamine B assay; assay type: functional; settings: A498, 48 h
[32] = system: K562; assay: Cytotoxicity against human K562 cells after 48 hrs by sulforhodamine B assay; assay type: functional; settings: K562, 48 h
[33] = system: SN12C; assay: Cytotoxicity against human SN12C cells after 48 hrs by sulforhodamine B assay; assay type: functional
[34] = system: CAKI-1; assay: Cytotoxicity against human Caki1 cells after 48 hrs by sulforhodamine B assay; assay type: functional; settings: CAKI-1, 48 h
[35] = system: OVCAR-5; assay: Cytotoxicity against human OVCAR5 cells after 48 hrs by sulforhodamine B assay; assay type: functional; settings: OVCAR-5, 48 h
[36] = system: OVCAR-3; assay: Cytotoxicity against human OVCAR3 cells after 48 hrs by sulforhodamine B assay; assay type: functional; settings: OVCAR-3, 48 h
[37] = system: KM12; assay: Cytotoxicity against human KM12 cells after 48 hrs by sulforhodamine B assay; assay type: functional; settings: KM12, 48 h
[38] = system: A549; assay: Cytotoxicity against human A549/ATCC cells after 48 hrs by sulforhodamine B assay; assay type: functional; settings: A549, 48 h
[39] = system: MCF7; assay: Cytotoxicity against human MCF7 cells after 48 hrs by sulforhodamine B assay; assay type: functional; settings: MCF7, 48 h
[40] = system: CCRF-CEM; assay: Cytotoxicity against human CCRF-CEM cells after 48 hrs by sulforhodamine B assay; assay type: functional
[41] = Inhibition of bovine brain tubulin polymerization after 30 mins by turbidimetry analysis; set-up: species or system Bos taurus
Method in brief: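 Lyophilized bovine brain tubulin (97%) reconstituted to 5 mg/mL in 80 mM PIPES pH 6.9, 2 mM MgCl₂, 0.5 mM EGTA, 1.0 mM GTP and 5% glycerol. Compound in DMSO was added to this solution in a quartz cuvette at 0 °C. Assembly was followed as the rise in absorbance at 340 nm at 37 °C. IC₅₀ is the molar concentration halving the extent of assembly after 30 min.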

[42] = system: NCI-H322M; assay: Cytotoxicity against human NCI-H322M cells after 48 hrs by sulforhodamine B assay; assay type: functional
[43] = system: SK-MEL-28; assay: Cytotoxicity against human SK-MEL-28 cells after 48 hrs by sulforhodamine B assay; assay type: functional; settings: SK-MEL-28, 48 h
[44] = system: MDA-MB-231; assay: Cytotoxicity against human MDA-MB-231/ATCC cells after 48 hrs by sulforhodamine B assay; assay type: functional; settings: MDA-MB-231, 48 h
[45] = system: OVCAR-4; assay: Cytotoxicity against human OVCAR4 cells after 48 hrs by sulforhodamine B assay; assay type: functional; settings: OVCAR-4, 48 h
[46] = system: UO-31; assay: Cytotoxicity against human UO31 cells after 48 hrs by sulforhodamine B assay; assay type: functional; settings: UO-31, 48 h
[47] = system: HCT-15; assay: Cytotoxicity against human HCT15 cells after 48 hrs by sulforhodamine B assay; assay type: functional; settings: HCT-15, 48 h
[48] = system: M14; assay: Cytotoxicity against human M14 cells after 48 hrs by sulforhodamine B assay; assay type: functional; settings: M14, 48 h
[49] = system: SF-539; assay: Cytotoxicity against human SF539 cells after 48 hrs by sulforhodamine B assay; assay type: functional; settings: SF-539, 48 h
[50] = system: SF-268; assay: Cytotoxicity against human SF268 cells after 48 hrs by sulforhodamine B assay; assay type: functional; settings: SF-268, 48 h
[51] = system: HCT-116; assay: Cytotoxicity against human HCT116 cells after 48 hrs by sulforhodamine B assay; assay type: functional; settings: HCT-116, 48 h
[52] = Cell cycle arrest in mouse DA1-3b cells assessed as accumulation at G2/M phase after 24 hrs using propidium iodide staining by cytofluorometry; assay type: functional, cell-based; method in brief: as §1

COc1ccc(C(=O)c2cc(OC)c(OC)c(OC)c2)c(OC)c1O showed an Activity [1] of 26.1%, an Activity [2] of 36.5% and an Activity [3] of 11.6%. It also gave a GI50 [4] of 26.6 nM, a GI50 [5] of 20.9 nM and an Activity [6] of 32.9%. For the same compound, the Activity [7] was 24.7%, the Activity [8] was 11.8% and the GI50 [9] was less than 10 nM. It also gave an Activity [10] of 47.2%, a GI50 [11] of less than 10 nM and a GI50 [12] of 6200 nM. For the same compound, the GI50 [13] was 19.9 nM, the Activity [14] was 25.3% and the GI50 [15] was 27.3 nM. The GI50 [16] was 50.7 nM, the Activity [17] was 13.1% and the GI50 [18] was 249 nM. It also gave an Activity [19] of 30%, a GI50 [20] of 89.6 nM and a GI50 [21] of 15.9 nM. It also gave a GI50 [22] of 41.3 nM, a GI50 [23] of 3460 nM and an Activity [24] of 21.5%. It also gave a GI50 [25] of less than 10 nM, an Activity [26] of 17.5% and a GI50 [27] of 211 nM. For the same compound, the GI50 [28] was 611 nM, the GI50 [29] was less than 10 nM and the GI50 [30] was 23.5 nM. The GI50 [31] was 2720 nM, the GI50 [32] was less than 10 nM and the GI50 [33] was 46.9 nM. It also gave a GI50 [34] of 120 nM, a GI50 [35] of 651 nM and a GI50 [36] of 22.2 nM. The GI50 [37] was less than 10 nM, the GI50 [38] was 41.3 nM and the GI50 [39] was 26.4 nM. For the same compound, the GI50 [40] was 28.8 nM, the IC50 [41] was 3200 nM and the GI50 [42] was less than 10 nM. For the same compound, the GI50 [43] was 9460 nM, the GI50 [44] was 24.6 nM and the GI50 [45] was 73 nM. It also gave a GI50 [46] of 48.9 nM, a GI50 [47] of 10.6 nM and a GI50 [48] of less than 10 nM. For the same compound, the GI50 [49] was 15.1 nM, the GI50 [50] was 21.1 nM and the GI50 [51] was 32 nM. The Activity [52] was “Dose-dependent effect”.

Reference: ChEMBL document CHEMBL1833921, “Synthesis and biological evaluation of phenstatin metabolites” (Bioorg Med Chem, 2011)
